PREPL inhibitor – human PREPL enzyme inhibition; Q4J6C6; recombinant PREPL, fluorescence polarization activity-based probe; inhibition, % at 5.96 µM; 320,000 compounds, 0.68% hits; in the data active = inhibition above about 43%;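 note: 0% = enzyme with DMSO and 100% = wells lacking enzyme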
UCH37 inh – human UCH37 deubiquitinating enzyme inhibition; purified proteasome/UCH37, Ub-AMC cleavage fluorescence; inhibition, % (no concentration beside the values); 330,000 compounds, 0.33% hits; AID 588478;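 active = mean inhibition over replicate wells above about 20%, limit read from the data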;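 note: 0% = compound-free wells with enzyme and 100% = wells lacking proteasome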
Target sequence (Q9Y5K5 whole entry, looked up): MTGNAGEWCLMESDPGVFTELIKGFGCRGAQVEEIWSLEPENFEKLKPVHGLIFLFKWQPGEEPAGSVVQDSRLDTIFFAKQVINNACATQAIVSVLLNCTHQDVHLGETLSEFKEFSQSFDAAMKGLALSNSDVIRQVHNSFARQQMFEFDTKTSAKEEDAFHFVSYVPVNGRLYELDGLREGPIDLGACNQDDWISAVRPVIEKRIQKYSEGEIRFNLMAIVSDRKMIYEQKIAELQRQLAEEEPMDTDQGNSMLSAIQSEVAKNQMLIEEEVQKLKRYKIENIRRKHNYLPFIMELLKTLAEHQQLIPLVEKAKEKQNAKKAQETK
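System: Proteasome-associated human UCH37 deubiquitinase; Input: 0.15 nM proteasome in added enzyme buffer; Also added: Ub-AMC substrate from 1 µM stock; Incubation: 30 min compound-proteasome preincubation then 25 min substrate reaction, room temperature; Detection: fluorescence, ex 355 nm, em 460 nm; Read-out: % inhibition of Ub-AMC cleavage fluorescence; Benchmarks: no-proteasome and no-compound wells.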
Fh CTSL1 inh – cathepsin L1 inhibition, PFM18AAP counter-screen | recombinant F. hepatica cathepsin L1, Z-Leu-Arg-MCA fluorescence | inhibition, % at 5.96 µM | 300,000 compounds, 0.49% hits | AID 1906;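 active = inhibition above the mean of all tested compounds plus 3 SD, set per screening campaign, cut at about 17% in these data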;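 note: 0% = plate median of test compound wells and 100% = 1 µM Z-Phe-Ala-diazomethylketone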
PP1 inh – blocks human PP1-alpha phosphatase, a PP5 counter-screen | 320,000 compounds, 0.9% hits | inhibition, % at 6.7 µM | P62136 | AID 2235 | purified PP1alpha, OMFP fluorescence;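 active = inhibition above the mean inhibition of all tested compounds plus 3 SD, computed separately for each screening campaign, cut at about 15% in these data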
UBC13 inh – inhibitors of human UBC13 polyubiquitin chain formation. P61088. TR-FRET. inhibition, % at 20 µM. 330,000 compounds, 0.47% hits. AID 485273; in the data active = inhibition above about 45%, passing the limit was not always enough
Target sequence (P61088 whole entry, looked up): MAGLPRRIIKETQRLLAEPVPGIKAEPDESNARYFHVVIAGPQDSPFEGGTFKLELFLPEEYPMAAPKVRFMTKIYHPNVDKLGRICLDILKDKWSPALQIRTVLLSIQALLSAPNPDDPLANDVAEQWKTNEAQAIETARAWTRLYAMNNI
PP5 inh – PP5 (human) phosphatase inhibition; P53041; purified PP5c, OMFP substrate fluorescence; inhibition, % at 6.7 µM; AID 1987; 320,000 compounds, 0.18% hits;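 active = inhibition above the campaign's mean inhibition across all tested compounds plus 3 SD, cut at about 9.5% in these data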;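 note: 0% = DMSO only and 100% = 100 µM cantharidin control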
PP1 confirm – human PP1 phosphatase inhibition, confirmation; shares compounds with PP1 inh; purified PP1alpha, OMFP substrate fluorescence; inhibition, % at 6.7 µM; 1,900 compounds, 52% hits; AID 2358;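 active = mean PP1 inhibition above a set limit taken from the earlier primary screen, cut at about 15% in these data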
PP5 inh counter – counter-screen for PP1 inhibitors: human PP5 phosphatase inhibition. inhibition, % at 6.7 µM. purified PP5c, OMFP fluorescence. 1,900 compounds, 4% hits. shares compounds with PP1 inh;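 active = mean PP5 inhibition over triplicate wells above about 9.5% taken from the earlier PP1 screen, limit read from the data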
Active calls of the source: *; x = not tested or not shown. Hits are enriched below; roughly 2.3% of the tested compounds scored in any of these assays.

SMILES | PREPL inhibitor | UCH37 inh | Fh CTSL1 inh | PP1 inh | UBC13 inh | PP5 inh | PP1 confirm | PP5 inh counter
Cc1cccc(C)c1NC(=O)CSc1nc2ccccc2c(=O)[nH]1 | -6.7 | -0.9 | -2.9 | -1.3 | 0.7 | 2.2 | x | x
COc1cc(Br)cc(/C=N/NC(=O)Cc2ccccc2)c1O | 6.6 | x | -1.7 | 18.9* | 2.4 | 0.9 | 14.3 | -4.3
Cc1sc2nc(CSc3ccc([N+](=O)[O-])c(C(F)(F)F)c3)[nH]c(=O)c2c1C | 2.2 | -1.2 | 3.3 | 27.4* | 2.4 | 1.1 | 8.7 | -2.4
COc1ccc(CC(=O)NN=C(C)c2cccs2)cc1 | x | 0.3 | x | x | x | x | x | x
CC(CC(=O)Nc1cccc(C(F)(F)F)c1)=NNC(=O)C1CCCCC1 | x | 4.3 | x | x | x | x | x | x
CCCOc1ccc(C2C(C(=O)c3cc4ccccc4o3)=C(O)C(=O)N2c2cc(C)on2)cc1OC (stereo not given) | 34.9 | 11.3 | 5.3 | 33.3* | -31.1 | 5.0 | 36.8* | -1.5
COc1ccc(/C(C)=N\NC(=O)CSc2nnc(C)s2)cc1 | 10.1 | x | 3.5 | 18.9* | -0.9 | -0.6 | -3.0 | -2.1
CC(=NNC(=O)Cc1ccc(Cl)cc1)c1cccnc1 | x | -0.1 | x | x | x | x | x | x
COc1cccc(-c2nnc(NC(=O)c3ccc(Cl)s3)o2)c1 | 2.1 | -69.0 | 2.5 | 21.8* | -16.8 | -0.7 | 25.2* | -4.9
C[C@@H]1COC(=O)[C@@H](Cc2ccc(F)cc2)CC/C=C\C[C@@H](CC(=O)NCCO)C(=O)N1 | 16.6 | 1.8 | x | x | 15.8 | x | x | x
COC(=O)c1ccccc1NC(=O)c1ccc(COc2cccc3ccccc23)o1 | 0.2 | -7.8 | -1.0 | 24.7* | -7.7 | 4.2 | 18.9* | -1.0
COc1ccc(OC)c(Nc2c3c(nc4ccccc24)CCC3)c1 | 17.7 | 4.5 | 6.7 | -0.6 | -2.3 | 2.6 | x | x
Clc1ccc(C=NNC(=Nc2ccccc2)c2ccccn2)c(Cl)c1 | x | -2.4 | x | x | x | x | x | x
COc1ccc(/C=C/C(=O)NC(=S)NNC(=O)c2cnccn2)cc1 | 4.4 | x | 2.8 | 5.4 | -20.7 | 0.5 | x | x
Cc1ccc(N=Nc2ccc(O)c(P(=O)(c3ccccc3)c3ccccc3)c2)cc1 | 21.0 | 0.8 | 2.3 | 18.5* | -109.6 | 2.2 | 15.7* | -3.5
CCNC(=O)CC1S/C(=N/N=C(C)c2ccccc2)NC1=O (stereo not given) | x | 5.1 | x | x | x | x | x | x
C=Cn1cc[n+](CC(=O)c2ccc(-c3ccccc3)cc2)c1 | 32.8 | -1.9 | 3.4 | 21.7* | 8.4 | 1.7 | -1.6 | -0.3
CC(=O)N1CCc2[nH]c3ccccc3c2C1 | 2.1 | 1.4 | 2.3 | -7.3 | -5.3 | 3.0 | x | x
C/C(=N\N1CCN(c2ccc(Cl)cc2)CC1)c1cccc([N+](=O)[O-])c1 | 7.4 | x | 3.4 | -0.6 | -2.0 | -0.2 | x | x
O=C(O)C1C2CCC(O2)C1C(=O)Nc1ccccc1Br (stereo not given) | 2.5 | -1.4 | -2.2 | 68.4* | 8.5 | 68.4* | 25.1* | 32.5*
Cc1oc(-c2ccc(Cl)cc2)cc1-c1nn2c(-c3ccoc3C)nnc2s1 | 15.5 | 3.9 | -0.6 | 24.2* | 28.5 | 2.4 | 19.0* | 0.6
COC(=O)CCC(=O)OC1(C)C(=O)C2=CN(c3ccccc3)C(c3ccc(OC)cc3)=CC2=C(Br)C1=O (stereo not given) | 29.8 | 1.6 | -6.3 | 22.2* | -101.5 | 2.3 | 11.6 | 25.0*
Cn1c(N2CCCC2)nc2c1c(=O)n(Cc1ccc(F)cc1)c(=O)n2C | 7.1 | 1.8 | 0.5 | 0.5 | -0.6 | 4.0 | x | x
Cn1c(=O)c2sccc2n(CC(=O)NCCC2=CCCCC2)c1=O | -2.2 | x | 0.2 | -1.5 | 5.2 | -0.6 | x | x
Cc1ccccc1-n1nc(C(=O)O)cc1-c1ccccc1 | 14.9 | 3.6 | -1.2 | 36.2* | -3.5 | 4.0 | 33.2* | -4.8
CCOc1cc(C2C(C(=O)c3ccc(C)o3)=C(O)C(=O)N2CCc2ccccc2)ccc1O (stereo not given) | -1.7 | 8.3 | 4.0 | 32.7* | -6.4 | 2.3 | 37.7* | 4.2
O=C(CNc1cccc(C(F)(F)F)c1)NN=Cc1ccccc1C(=O)O | x | 2.8 | x | x | x | x | x | x

Compound activity deposited in PubChem by several laboratories.
